Measured values: ChEMBL document CHEMBL2057069, “Benzoxazole and benzothiazole amides as novel pharmacokinetic enhancers of HIV protease inhibitors” (Bioorg Med Chem Lett, 2012)

Tests used:
[1] = system: Human immunodeficiency virus 1; experiment: Antiviral activity against wild type HIV1 3B infected in human MT4 LTR-EGFP cells by EGFP reporter gene assay; assay type: functional, organism-based; settings: Human immunodeficiency virus 1, 3B
Cytochrome P450 3A4 = Cytochrome P450 3A4 (Homo sapiens, UniProt P08684); experiment: Inhibition of CYP3A4 in human liver microsomes using midazolam as substrate after 10 mins by LC/MS/MS analysis
Cytochrome P450 3A4, sequence (P08684 whole entry): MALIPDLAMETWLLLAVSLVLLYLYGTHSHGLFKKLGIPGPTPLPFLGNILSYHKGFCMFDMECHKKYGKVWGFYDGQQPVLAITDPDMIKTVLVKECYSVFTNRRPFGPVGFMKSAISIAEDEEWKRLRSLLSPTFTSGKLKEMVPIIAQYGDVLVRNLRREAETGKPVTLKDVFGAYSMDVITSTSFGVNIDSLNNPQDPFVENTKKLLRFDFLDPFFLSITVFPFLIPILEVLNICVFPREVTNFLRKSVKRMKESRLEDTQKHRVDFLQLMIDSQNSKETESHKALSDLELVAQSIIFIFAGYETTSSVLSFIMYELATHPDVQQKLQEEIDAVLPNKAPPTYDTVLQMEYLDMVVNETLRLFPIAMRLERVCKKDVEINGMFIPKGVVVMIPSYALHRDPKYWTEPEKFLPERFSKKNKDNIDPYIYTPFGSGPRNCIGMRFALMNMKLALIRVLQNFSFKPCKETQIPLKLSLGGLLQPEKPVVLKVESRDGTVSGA

[2] = AUC (0 to infinity) in dog at 7.5 mg/kg, po; assay type: ADME, organism-based, Canis lupus familiaris; design: time infinity, dose 7.5 mg/kg, route oral; settings: plasma
How it was run: (§1)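 Drug–drug interaction study in dogs, n = 3. The booster was given orally at 7.5 mg/kg as a PEG400 solution, 5 min before oral darunavir at 30 mg/kg. Darunavir plasma Cmax and AUC0–∞ were measured, with fold increase calculated against darunavir dosed alone.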

[3] = Cmax in dog at 7.5 mg/kg, po; assay type: ADME, organism-based, Canis lupus familiaris; design: dose 7.5 mg/kg, route oral; settings: in vivo; how it was run: as §1
Canis familiaris [4] = experiment: Enhancement of darunavir AUC (0 to infinity) in dog at 7.5 mg/kg, po administered 5 mins prior to darunavir co-administration; assay type: ADME, organism-based, Canis lupus familiaris; design: dose 7.5 mg/kg, route oral; settings: in vivo
Canis familiaris [5] = experiment: Enhancement of darunavir Cmax in dog at 7.5 mg/kg, po administered 5 mins prior to darunavir co-administration; assay type: ADME, organism-based, Canis lupus familiaris; design: dose 7.5 mg/kg, route oral; settings: in vivo
[6] = Absolute oral bioavailability in dog at 10 mg/kg administered as single dose; assay type: ADME, organism-based, Canis lupus familiaris; settings: in vivo
How it was run: (§2)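 Single oral dose of 10 mg/kg given to rats and dogs, n = 3 per species. Plasma Cmax, Tmax, AUC0–∞ and absolute oral bioavailability were derived from the plasma profiles.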

[7] = AUC (0 to infinity) in dog at 10 mg/kg, po administered as single dose; assay type: ADME, organism-based, Canis lupus familiaris; design: time infinity, dose 10 mg/kg, route oral; settings: plasma; how it was run: as §2
[8] = Tmax in dog at 10 mg/kg, po administered as single dose; assay type: ADME, organism-based, Canis lupus familiaris; design: dose 10 mg/kg, route oral; settings: in vivo; how it was run: as §2
[9] = Cmax in dog at 10 mg/kg, po administered as single dose; assay type: ADME, organism-based, Canis lupus familiaris; design: dose 10 mg/kg, route oral; settings: in vivo; how it was run: as §2
[10] = Absolute oral bioavailability in rat at 10 mg/kg administered as single dose; assay type: ADME, organism-based; settings: in vivo; how it was run: as §2
[11] = AUC (0 to infinity) in rat at 10 mg/kg, po administered as single dose; assay type: ADME, organism-based; design: time infinity, dose 10 mg/kg, route oral; settings: plasma
[12] = Tmax in rat at 10 mg/kg, po administered as single dose; assay type: ADME, organism-based; design: dose 10 mg/kg, route oral; settings: in vivo; how it was run: as §2
[13] = Cmax in rat at 10 mg/kg, po administered as single dose; assay type: ADME, organism-based; design: dose 10 mg/kg, route oral; settings: in vivo; how it was run: as §2
[14] = Apparent permeability across human Caco2 cells at 10 uM at pH 7.4 after 60 mins; assay type: ADME, cell-based; settings: Caco-2, pH 7.4
How it was run: (§3)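 Caco-2 monolayers were exposed to compound at 10 µM and sampled after 60 min of incubation, at pH 5.5 or pH 7.4. Apparent permeability was measured in the absorptive and secretory directions, with efflux expressed as the secretory/absorptive ratio.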

[15] = Apparent permeability across human Caco2 cells at 10 uM at pH 5.5 after 60 mins; assay type: ADME, cell-based; settings: Caco-2, pH 5.5; how it was run: as §3
[16] = Efflux ratio of apparent permeability of the compound from basal to apical to apical to basal side of human Caco2 cells at 10 uM at pH 7.4 after 60 mins; assay type: ADME, cell-based; settings: Caco-2, pH 7.4
How it was run: (§4)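 Caco-2 monolayers; test compound at 10 µM; apparent permeability measured in secretory and absorptive directions at pH 5.5 and at pH 7.4, read after 60 min incubation; transport polarity taken as P_secretory/P_absorptive.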

[17] = Efflux ratio of apparent permeability of the compound from basal to apical to apical to basal side of human Caco2 cells at 10 uM at pH 5.5 after 60 mins; assay type: ADME, cell-based; settings: Caco-2, pH 5.5; how it was run: as §4

SMILES	EC50 [1]	IC50 (Cytochrome P450 3A4)	other results
CCN(C)c1nc2ccc(C(=O)N(CC(C)C)C[C@@H](O)[C@H](Cc3ccccc3)NC(=O)OCc3ccncc3)cc2o1	49 µM	0.2 µM	
CC(C)CN(C[C@@H](O)[C@H](Cc1cccnc1)NC(=O)OCc1cncs1)C(=O)c1ccc2ncsc2c1	> 100 µM	0.09 µM	
CC(C)CN(C[C@@H](O)[C@H](Cc1ccccc1)NC(=O)OCc1cncs1)C(=O)c1ccc2nc(NCCCn3ccnc3)oc2c1	87 µM		
CC(C)(C)CN(C[C@@H](O)[C@H](Cc1ccccc1)NC(=O)OCc1cncs1)C(=O)c1ccc2nc(N3CCCC3)oc2c1	30 µM	0.027 µM	
CCNc1nc2ccc(C(=O)N(CC(C)C)C[C@@H](O)[C@H](Cc3ccccc3)NC(=O)OCc3cncs3)cc2o1	85 µM	0.028 µM	
CC(C)CN(C[C@@H](O)[C@H](Cc1ccccc1)NC(=O)OCc1cncs1)C(=O)c1ccc2nc(NCCCN(C)C)oc2c1	60 µM	0.2 µM	
CCN(C)c1nc2ccc(C(=O)N(CC(C)C)C[C@H](O)[C@H](Cc3ccccc3)NC(=O)OCc3cncs3)cc2o1	45 µM		
O=C(N[C@@H](Cc1ccccc1)[C@H](O)CN(CCN1CCOCC1)C(=O)c1ccc2nc(N3CCCC3)oc2c1)OCc1cncs1	> 100 µM	0.12 µM	
CCN(C[C@@H](O)[C@H](Cc1ccccc1)NC(=O)OCc1cncs1)C(=O)c1ccc2nc(N3CCCC3)oc2c1	69 µM	0.06 µM	
O=C(N[C@@H](Cc1ccccc1)[C@H](O)CN(CCN1CCCC1)C(=O)c1ccc2nc(N3CCCC3)oc2c1)OCc1cncs1	58 µM	0.13 µM	
CC(C)CN(C[C@@H](O)[C@H](Cc1ccccc1)NC(=O)OCc1cncs1)C(=O)c1ccc2nc(-c3ccncc3)oc2c1	> 100 µM	0.024 µM	
CC(C)CN(C[C@@H](O)[C@H](Cc1ccccc1)NC(=O)OCc1cncs1)C(=O)c1ccc2ncoc2c1	> 100 µM	0.055 µM	
CC(C)CN(C[C@@H](O)[C@H](Cc1ccccc1)NC(=O)OCc1cncs1)C(=O)c1ccc2nc(NCCN(C)C)oc2c1	> 100 µM	0.2 µM	
CC(C)CN(C[C@@H](O)[C@H](Cc1ccccc1)NC(=O)OCc1cncs1)C(=O)c1ccc2nc(N3CCCC3)oc2c1	> 100 µM	0.033 µM	
CCN(C)c1nc2ccc(C(=O)N(CC3CCCCC3)C[C@@H](O)[C@H](Cc3ccccc3)NC(=O)OCc3cncs3)cc2o1	21 µM	0.026 µM	
CCN(C)c1nc2ccc(C(=O)N(C[C@@H](O)[C@H](Cc3ccccc3)NC(=O)OCc3cncs3)CC(C)(C)C)cc2o1	48 µM	0.037 µM	
CC(C)c1nc(CN(C)C(=O)N[C@H](C(=O)N[C@@H](Cc2ccccc2)C[C@H](O)[C@H](Cc2ccccc2)NC(=O)OCc2cncs2)C(C)C)cs1 [RITONAVIR]	0.0015 µM		
CCc1nc2ccc(C(=O)N(CC(C)C)C[C@@H](O)[C@H](Cc3ccccc3)NC(=O)OCc3cncs3)cc2o1	87 µM	0.039 µM	
CCN(C)c1nc2ccc(C(=O)N(CCN3CCOCC3)C[C@@H](O)[C@H](Cc3ccccc3)NC(=O)OCc3cncs3)cc2o1	> 100 µM	0.14 µM	
CC(C)CN(C[C@H](O)[C@H](Cc1ccccc1)NC(=O)OCc1cncs1)C(=O)c1ccc2nc(N3CCCC3)oc2c1	45 µM		
CCN(C)c1nc2ccc(C(=O)N(CCN(C)C)C[C@@H](O)[C@H](Cc3ccccc3)NC(=O)OCc3cncs3)cc2o1	> 100 µM		
Cc1nc2ccc(C(=O)N(CC(C)C)C[C@@H](O)[C@H](Cc3ccccc3)NC(=O)OCc3cncs3)cc2o1	> 100 µM	0.052 µM	
CCN(C)c1nc2ccc(C(=O)N(CC(C)C)C[C@@H](O)[C@H](Cc3ccccc3)NC(=O)OCc3cncs3)cc2o1	71 µM		AUC(0-inf) [2]: 2000 ng·h/mL; Cmax [3]: 610 ng/mL; fold change (FC) (Canis familiaris [4]): 5; fold change (FC) (Canis familiaris [5]): 2; bioavailability [6]: 81%; AUC(0-inf) [7]: 2240 ng·h/mL; Tmax [8]: 30 min; Cmax [9]: 1010 ng/mL; bioavailability [10]: 44%; AUC(0-inf) [11]: 970 ng·h/mL; Tmax [12]: 60 min; Cmax [13]: 240 ng/mL; Papp at 1 h, 10 µM [14]: 11 ×10⁻⁶ cm/s; Papp at 1 h, 10 µM [15]: 10 ×10⁻⁶ cm/s

Further lines, with some results ahead:

EC50 [1]	IC50 (Cytochrome P450 3A4)	SMILES	other results
16 µM		CCN(C)c1nc2ccc(C(=O)N(CC(C)C)C[C@@H](O)[C@H](Cc3ccccc3)NC(=O)OCc3ccc4c(c3)OCO4)cc2o1	
45 µM	0.037 µM	CC(C)CN(C[C@@H](O)[C@H](Cc1ccccc1)NC(=O)OCc1cncs1)C(=O)c1ccc2nc(C(C)C)oc2c1	
48 µM	0.03 µM	C#CCN(C)c1nc2ccc(C(=O)N(CC(C)C)C[C@@H](O)[C@H](Cc3ccccc3)NC(=O)OCc3cncs3)cc2o1	
> 100 µM	0.079 µM	CCN(C[C@@H](O)[C@H](Cc1ccccc1)NC(=O)OCc1cncs1)C(=O)c1ccc2nc(N(C)CC)oc2c1	
47 µM	0.023 µM	CCN(C)c1nc2ccc(C(=O)N(CC(C)C)C[C@@H](O)[C@H](Cc3ccc(F)cc3)NC(=O)OCc3cncs3)cc2o1	
> 100 µM	0.084 µM	CN(C[C@@H](O)[C@H](Cc1ccccc1)NC(=O)OCc1cncs1)C(=O)c1ccc2nc(N3CCCC3)oc2c1	
47 µM		CC(C)CN(C[C@@H](O)[C@H](Cc1ccccc1)NC(=O)OCc1cncs1)C(=O)c1ccc2nc(N(C)C)oc2c1	
60 µM		C#CCN(C[C@@H](O)[C@H](Cc1ccccc1)NC(=O)OCc1cncs1)C(=O)c1ccc2nc(N(C)CC)oc2c1	
> 100 µM	0.14 µM	CCN(C)c1nc2ccc(C(=O)N(CCN3CCCC3)C[C@@H](O)[C@H](Cc3ccccc3)NC(=O)OCc3cncs3)cc2o1	
> 100 µM	0.092 µM	CC(C)CN(C[C@@H](O)[C@H](Cc1ccccc1)NC(=O)OCc1cncs1)C(=O)c1ccc2nc(N3CCN(C)CC3)oc2c1	
> 100 µM		CCNc1nc2ccc(C(=O)N(C[C@@H](O)[C@H](Cc3ccccc3)NC(=O)OCc3cncs3)CC(C)(C)O)cc2o1	
> 100 µM	0.069 µM	CCN(C)c1nc2ccc(C(=O)N(CC(C)C)CC(O)[C@H](Cc3cccnc3)NC(=O)OCc3cncs3)cc2o1 (single isomer, unassigned)	
48 µM	0.022 µM	CCN(C)c1nc2ccc(C(=O)N(CC(C)C)C[C@@H](O)[C@H](Cc3ccccc3)NC(=O)OCc3cccnc3)cc2o1	
36 µM		CC(C)CN(C[C@@H](O)[C@H](Cc1ccccc1)NC(=O)OCc1cncs1)C(=O)c1ccc2nc(N3CCCCC3)oc2c1	
> 100 µM	2.7 µM	CC(C)CN(C[C@@H](O)[C@H](Cc1ccccc1)NC(=O)OCc1cncs1)C(=O)c1ccc2nc(NC3CCN(C)CC3)oc2c1	
28 µM	0.026 µM	O=C(N[C@@H](Cc1ccccc1)[C@H](O)CN(CC1CCCCC1)C(=O)c1ccc2nc(N3CCCC3)oc2c1)OCc1cncs1	
63 µM		CC(C)CN(C[C@@H](O)[C@H](Cc1ccccc1)NC(=O)OCc1cncs1)C(=O)c1ccc2nc(N(C)CCN(C)C)oc2c1	
> 100 µM	0.038 µM	CC(C)CN(C[C@@H](O)[C@H](Cc1ccccc1)NC(=O)OCc1cncs1)C(=O)c1ccc2nc(N3CCOCC3)oc2c1	
> 100 µM		CC(C)(O)CN(C[C@@H](O)[C@H](Cc1ccccc1)NC(=O)OCc1cncs1)C(=O)c1ccc2nc(N3CCCC3)oc2c1	
> 100 µM	0.23 µM	CN(C)CCN(C[C@@H](O)[C@H](Cc1ccccc1)NC(=O)OCc1cncs1)C(=O)c1ccc2nc(N3CCCC3)oc2c1	
30 µM	0.03 µM	O=C(N[C@@H](Cc1ccccc1)[C@H](O)CN(CC1CCC(F)(F)CC1)C(=O)c1ccc2nc(N3CCCC3)oc2c1)OCc1cncs1	
> 100 µM	0.042 µM	CC(C)CN(C[C@@H](O)[C@H](Cc1ccccc1)NC(=O)OCc1cncs1)C(=O)c1ccc2nc(N)oc2c1	
95 µM	0.023 µM	CC(C)CN(C[C@@H](O)[C@H](Cc1ccccc1)NC(=O)OCc1cncs1)C(=O)c1ccc2ncsc2c1	AUC(0-inf) [2]: 7070 ng·h/mL; Cmax [3]: 2100 ng/mL; fold change (FC) (Canis familiaris [4]): 4.8; fold change (FC) (Canis familiaris [5]): 2; bioavailability [6]: 97%; AUC(0-inf) [7]: 2240 ng·h/mL; Tmax [8]: 60 min; Cmax [9]: 5200 ng/mL; bioavailability [10]: 107%; AUC(0-inf) [11]: 7800 ng·h/mL; Tmax [12]: 30 min; Cmax [13]: 2800 ng/mL; efflux ratio at 1 h, 10 µM [16]: 3.6; efflux ratio at 1 h, 10 µM [17]: 2; Papp at 1 h, 10 µM [14]: 9.8 ×10⁻⁶ cm/s; Papp at 1 h, 10 µM [15]: 11 ×10⁻⁶ cm/s
